Measured values pooled from the literature.
Each line is one published result; the experiments were not run side by side.
Target: MAP kinase-activated protein kinase 2 (MAPKAPK2, Homo sapiens, UniProt P49137)

| SMILES | read-out | action | technique | tested at | quantity | result |
| --- | --- | --- | --- | --- | --- | --- |
| CN(C)C1CCN(CC#Cc2nn(C3CCCC3)c3nc(NCc4ccccc4)ncc23)C1 (stereo not drawn) | enzyme activity | inhibitor | FRET | 10 µM | inhibition | 0% |
| CCc1ccccc1C(=O)Nc1n[nH]c2c(C)c(F)c(C3C(C#N)=C(C)N(C)C(C)=C3C#N)cc12 | cell-free assay | – | competition with immobilised ligand | 1 µM | remaining binding | 100% |
| Nc1nc(NC2CCCCC2)sc1C(=O)c1ccccc1 | enzyme activity | inhibitor | – | 10 µM | remaining activity | 96% |
| O=C1CCc2cc(Nc3cc(OC4CCOCC4)c([N+](=O)[O-])cc3Cl)ccc2N1 | cell-free assay | – | competition with immobilised ligand | 1 µM | remaining binding | 99% |
| Cc1ccc(NC(=O)c2ccc(C)c(C(F)(F)F)c2)cc1C#Cc1nn(C2CCC(O)CC2)c2ncnc(N)c12 (stereo not drawn) | cell-free assay | – | – | 10 µM | remaining signal | 104% |
| Cc1cc(NC(=O)c2cccc3cc(-c4cccc5[nH]nc(N)c45)ccc23)ccc1F | enzyme activity | inhibitor | – | 0.1 µM | activity vs control | 95% |
| Oc1cccc(-c2nc(N3CCOCC3)c3oc4ncccc4c3n2)c1 | enzyme activity | inhibitor | – | 10 µM | remaining activity | 90% |
| CC(C)(C)c1nc2c(s1)c1nc(N)ncc1c1ccc(NS(=O)(=O)c3c(F)cccc3F)c(F)c12 | enzyme activity | inhibitor | radiometric | 1 µM | remaining activity | 69% |
| N#CCCc1ccc2c(c1)-c1[nH]c3ccc([N+](=O)[O-])cc3c1CC(=O)N2 | cell-free assay | – | – | 0.5 µM | remaining signal | 83.4% |
| CC(C)(O)[C@H]1CC[C@H](Nc2ccc3ncc(-c4cccc(C(F)(F)F)c4)n3n2)CC1 | enzyme activity | inhibitor | – | 1 µM | remaining activity | 105% |
| CC(C)c1ccc(NC(=O)c2cccs2)c(-c2nc3ccccc3[nH]c2=O)c1 | enzyme activity | inhibitor | – | 1 µM | activity vs control | 103% |
| FC(F)(F)Oc1cccc(-c2cnc3ccc(-c4ccncc4)nn23)c1 | enzyme activity | inhibitor | radiometric | 1 µM | activity vs control | 93% |
| CCN(CC)CCNC(=O)c1c(C)[nH]c(/C=C2\C(=O)Nc3ccc(F)cc32)c1C | enzyme activity | inhibitor | – | 10 µM | inhibition | 15% |
| CN1CC(Oc2cnc(C#N)cc2-c2ccn3nc(NC(=O)C4CC4)cc3c2)C1 | enzyme activity | inhibitor | – | 1 µM | inhibition | -21% |
| COc1cc2ncnc(Nc3ccc(Oc4ccccc4)cc3C)c2cc1OC | enzyme activity | inhibitor | – | 1 µM | inhibition | 4% |
| CC/C(=N\NC(=O)NCc1cccc(O)c1)c1ccc(O)c(C)c1O | enzyme activity | inhibitor | – | 0.1 µM | inhibition | -0.7% |
| c1ccc(N2CCN(Cc3nc4ccccc4[nH]3)CC2)nc1 | binding | – | competition with immobilised ligand | 1 µM | remaining binding | 100% |

| SMILES | read-out | action | technique | tested at | quantity | result |
| --- | --- | --- | --- | --- | --- | --- |
| CCN(CC)c1ccc(C2=NNC(=O)CC2C)cc1[N+](=O)[O-] (stereo not drawn) | enzyme activity | inhibitor | – | 10 µM | remaining activity | 86% |
| Cc1ccc(Nc2nccc(N(C)c3ccc4c(C)n(C)nc4c3)n2)cc1S(N)(=O)=O | enzyme activity | inhibitor | – | 10 µM | inhibition | 11% |
| Cn1c(=O)n(-c2ccc(C(C)(C)C#N)cc2)c2c3cc(-c4cnc5ccccc5c4)ccc3ncc21 | enzyme activity | inhibitor | – | 10 µM | remaining activity | 99% |
| Cc1noc([C@H]2C[C@@H](c3ccc(C(F)(F)F)cc3)CN(C(=O)N3CCS(=O)(=O)C3)C2)n1 | cell-free assay | – | competition with immobilised ligand | 1 µM | remaining binding | 97% |
| CCOc1cc(-c2nncn2C)ccc1Nc1ncc2cc(C)nc(NCC(C)(C)C)c2n1 | enzyme activity | inhibitor | FRET | 1 µM | inhibition | 24% |
| Cn1nc(C(=O)NCc2ccc(C(=O)O)cc2)cc1-c1ccc2[nH]ccc2c1 | cell-free assay | – | competition with immobilised ligand | 0.1 µM | remaining binding | 55% |
| Clc1ccc(Nc2nnc(Cc3ccncc3)c3ccccc23)cc1 | cell-free assay | – | – | 0.5 µM | remaining signal | 98.8% |
| O=C(CSc1nc2nccnc2c(=O)n1CCc1ccccc1)Nc1nccs1 | enzyme activity | inhibitor | – | 10 µM | inhibition | 6% |
| C[C@H](c1ccnc(Nc2nc3ccc(-c4cc(N(C)C)ncn4)cc3[nH]2)c1)N1CCN(C(=O)CC(F)(F)F)CC1 | cell-free assay | – | competition with immobilised ligand | 0.1 µM | remaining binding | 100% |
| O=C(Nc1cnn(-c2csc(C(=O)NC3COC3)c2)c1)Nc1ccccc1Cl | enzyme activity | inhibitor | – | 5 µM | remaining activity | 97.1% |
| CNC(=O)c1cc(Oc2ccc(NC(=O)Nc3ccc(Cl)c(C(F)(F)F)c3)cc2)ccn1 | enzyme activity | inhibitor | – | 0.3 µM | inhibition | 4% |
| COc1cc(Nc2cnc(C#N)c(O[C@H](C)CN(C)C)n2)ncc1-c1cnn(C)c1 | enzyme activity | inhibitor | radiometric | 10 µM | remaining activity | 104% |
| CCS(=O)(=O)c1cc2cc(C[C@@](O)(CC(C)(C)c3ccc(F)cc3C(N)=O)C(F)(F)F)[nH]c2cn1 | cell-free assay | – | competition with immobilised ligand | 1 µM | remaining binding | 100% |
| O=C(Nc1cnn(-c2csc(C(=O)NC3COC3)c2)c1)Nc1c(F)cccc1Cl | enzyme activity | inhibitor | – | 5 µM | remaining activity | 99.8% |
| CCC(=N\O)/C(C)=C/c1ccc(F)cc1 | cell-free assay | – | competition with immobilised ligand | 1 µM | remaining binding | 69% |
| O=C1NC(=O)c2cc(Nc3ccc(F)cc3)c(Nc3ccc(F)cc3)cc21 | cell-free assay | – | – | 0.5 µM | remaining signal | 95.7% |
